Screening results from PubChem BioAssay.
Only some compounds are listed: those with a hit (about 3.4% of all), similar ones and a draw of the others.
Arrestin-AP2 inh – inhibitors of human beta-arrestin and AP2 interaction. inhibition, % at 10 µM. FITC-arrestin peptide / GST-AP2 beads, flow cytometry; AP2 beta2 appendage carries R879A mutation. 0.31% of 340,000 active. AID 504490;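 active = inhibition above a set limit, near 3 SD of compounds lacking own fluorescence, cut at about 54% in these data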
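Material – GST-tagged AP2 beta2-adaptin appendage (R879A) on 4 µm glutathione beads · Probe or stimulus – fluorescein-tagged arrestin peptide at 50 nM final · Timing – 12 min plus 1 h, RT · Detection – bead flow cytometry, FITC channel · Read-out basis – inhibition as reduced fluorescein signal on beads, percent · Medium – PBS plus Tween 20 (0.05%) and BSA (0.1%)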
AHR act – activates the human aryl hydrocarbon receptor; AID 2796; 2.5% of 320,000 active; AHR-responsive luciferase reporter cells, luminescence; P35869; activation, % at 5 µM; in the data active = activation above about 47%
Target sequence (P35869 whole entry, looked up): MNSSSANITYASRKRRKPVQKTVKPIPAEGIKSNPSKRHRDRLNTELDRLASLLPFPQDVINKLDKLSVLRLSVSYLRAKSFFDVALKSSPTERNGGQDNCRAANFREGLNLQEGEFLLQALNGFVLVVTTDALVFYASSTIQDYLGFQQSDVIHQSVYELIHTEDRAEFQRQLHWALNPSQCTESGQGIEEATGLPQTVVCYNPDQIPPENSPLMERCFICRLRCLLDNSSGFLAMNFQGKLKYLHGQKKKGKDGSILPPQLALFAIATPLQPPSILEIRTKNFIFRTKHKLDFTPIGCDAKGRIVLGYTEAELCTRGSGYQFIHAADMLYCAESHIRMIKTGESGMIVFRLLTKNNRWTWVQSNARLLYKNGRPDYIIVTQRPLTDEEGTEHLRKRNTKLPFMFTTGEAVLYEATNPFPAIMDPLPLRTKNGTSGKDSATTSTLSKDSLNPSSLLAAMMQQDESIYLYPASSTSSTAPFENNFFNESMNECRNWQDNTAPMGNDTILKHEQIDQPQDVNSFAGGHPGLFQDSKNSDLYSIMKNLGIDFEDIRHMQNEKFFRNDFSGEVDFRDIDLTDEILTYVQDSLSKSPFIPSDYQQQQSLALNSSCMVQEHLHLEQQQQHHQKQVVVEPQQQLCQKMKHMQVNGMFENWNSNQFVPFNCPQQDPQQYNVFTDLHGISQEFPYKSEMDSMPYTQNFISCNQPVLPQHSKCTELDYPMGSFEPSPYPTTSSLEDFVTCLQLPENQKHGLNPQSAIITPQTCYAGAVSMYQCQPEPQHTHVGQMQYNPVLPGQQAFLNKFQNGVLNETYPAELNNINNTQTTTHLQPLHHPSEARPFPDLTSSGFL
A3G deaminase – inhibitors of human APOBEC3G DNA deaminase; recombinant A3G, ssDNA deamination FAM/TAMRA fluorescence; 0.28% of 330,000 active; AID 493012; inhibition, % at 20 µM; Q9HC16;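 active = inhibition of at least 40% at 20 µM, with no more than 30% in the related APOBEC3A deaminase screen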
APOBEC3A inh – inhibitors of human APOBEC3A DNA deaminase; recombinant A3A, FAM/TAMRA ssDNA deamination fluorescence; P31941; 0.41% of 330,000 active; inhibition, % at 20 µM;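 active = at least 40% inhibition at 20 µM here, with at most 30% in a related deaminase screen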
UCH37 inh – human UCH37 deubiquitinating enzyme inhibition | purified proteasome/UCH37, Ub-AMC cleavage fluorescence | inhibition, % (no concentration beside the values) | 0.33% of 330,000 active | AID 588478;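 active = mean inhibition over replicate wells above about 20%, limit read from the data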
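Signal – fluorescence, ex 355 nm, em 460 nm · System – Proteasome-bound UCH37 · Input – 0.15 nM proteasome as dispensed · Timing – 30 min preincubation with enzyme, 25 min cleavage at room temperature · Read-out basis – percent inhibition of cleavage signal versus uninhibited and no-proteasome wells · Medium – Tris-HCl pH 7.4 with ATP-MgCl2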
PolyA inhibitor – blocks polyadenylation in yeast reporter cells. S. cerevisiae SKY197-pL101 polyadenylation reporter, beta-gal luminescence; efflux-impaired pdr1/pdr3 knockout yeast; score 100 = 6 SD above DMSO. activity score, % at 12 µM. 0.02% of 300,000 active. AID 1875;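 active = lowest replicate activity score at least 50, where 100 means six control SD above control mean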;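 also: yeast exposed to compound for 9 h at 30 °C; higher score means more reporter readthrough which indicates perturbed polyadenylation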
AHR act confirm – confirmation of human aryl hydrocarbon receptor activators; shares compounds with AHR act; 87% of 2,300 active; human cells, AHR-responsive luciferase reporter, luminescence; activation, % at 9 µM; in the data active = activation above about 49%;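 also: HepG2 hepatoma cells carrying a DRE-driven firefly luciferase reporter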
PXR act counter – activates human PXR in AHR activator counter-screen | shares compounds with AHR act | cell-based PXR reporter, luciferase luminescence | 88% of 2,300 active | activation, % at 11.6 µM; in the data active = activation above about 11%;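 also: human hepatoma DPX-2 cells expressing full-length human PXR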
Hits are given with their value; - = inactive; . = not tested or not shown.

SMILES	Arrestin-AP2 inh	AHR act	A3G deaminase	APOBEC3A inh	UCH37 inh	PolyA inhibitor	AHR act confirm	PXR act counter
CC(=NNC(=S)NCCc1ccccc1)c1ccc(C)cc1	.	.	.	.	-	.	.	.
S=c1[nH]nc(C2CCCCC2)n1N=Cc1ccccc1	.	.	.	.	-	.	.	.
COc1ccccc1-n1c(SCC(=O)NCC2CCCO2)nc2c([nH]c3ccccc32)c1=O (stereo not drawn)	-	90	-	-	-	-	127	164
COc1ccc2sc(-c3ccc(SC)cc3)c(-c3ccc(O)cc3)c2c1	-	79.7	-	-	-	.	84.4	18.7
COc1ccc(-c2noc(-c3ccc(Br)o3)n2)cc1	-	79.3	-	-	-	-	106.9	17.2
CCOC(=O)NN=Cc1c(C)nn(-c2cccc(C(F)(F)F)c2)c1Cl	.	.	.	.	-	.	.	.
CCN1C(=O)N(c2cccc3ccccc23)C(C)=CC1(C)C	-	-	-	-	-	-	.	.
CCOc1ccc(NC(=O)Nc2cccc(C)n2)cc1	-	80.2	-	-	-	-	71.3	17.7
COc1c(C(=O)Nc2nnc(C3CC3)s2)csc1Cl	-	113	-	-	-	-	157	79
COc1ccccc1NC(=O)c1ccc(C(=O)Nc2ccccc2OC)nc1	-	83.9	-	-	-	-	102.9	.
Cc1cccc(-c2cc3nc(-c4ccccc4)cc(=O)n3[nH]2)c1	-	89	-	-	-	-	105	34
CCCc1cc(=O)n2[nH]c(-c3cccc(Br)c3)cc2n1	-	160	-	-	-	-	166	35
CCOC(=O)C1=C(O)/C(=C/c2ccc(-c3ccccc3C(=O)O)o2)SC1=Nc1ccc(C)cc1	-	.	.	.	.	.	.	.
O=C(Cc1coc2ccc3ccccc3c12)Nc1nccs1	-	79.3	-	-	-	-	92.7	21.9
O=C(NN=Cc1ccc(N2CCOCC2)s1)c1ccc(NS(=O)(=O)c2cccs2)cc1	.	.	.	.	-	.	.	.
CC(=NOC(=O)c1ccc(OC(C)C)cc1)c1ccc(C)c(C)c1	.	.	.	.	-	.	.	.
Cc1cc(C(F)(F)F)n2nc(-c3sccc3-n3cccc3)cc2n1	-	102.6	-	-	-	-	112.7	44.0
Cc1[nH]n(C(N)=S)c(=O)c1N=Nc1cccc(Cl)c1	-	114.2	-	-	-	-	114.6	12.6
O=C1CN(C(=O)c2ccc(Br)o2)C(c2ccc(F)cc2)c2cc(Cl)ccc2N1 (stereo not drawn)	-	-	-	-	-	-	.	.
N#C/C(=C/c1cccs1)c1nc2ccccc2[nH]1	-	117.3	-	-	-	-	125.0	22.4
Cc1cc(NCCCn2ccnc2)n2nc(-c3ccc(Cl)cc3)cc2n1	-	134.5	-	-	-	-	110.1	17.9
CCOC(=O)Nc1nnc(-c2ccccc2OC)s1	-	98.2	-	-	-	-	125.3	29.2
NC(=S)n1[nH]c(-c2ccc([N+](=O)[O-])cc2)c(N=Nc2cccc(Cl)c2)c1=O	-	.	-	-	-	-	.	.
CCOc1ccc(-c2c(C(=O)N/N=C(\C)c3cccnc3)nnn2-c2nonc2N)cc1	-	91	-	-	.	-	94	33
CC(=O)Nc1sc(-c2ccc(Cl)cc2)nc1-c1ccccc1	-	92.1	-	-	-	-	-	15.8
SMILES	Arrestin-AP2 inh	AHR act	A3G deaminase	APOBEC3A inh	UCH37 inh	PolyA inhibitor	AHR act confirm	PXR act counter
O=C(Nc1cc(F)cc(F)c1)c1ccc(NCCCN2CCCCCC2)c([N+](=O)[O-])c1	-	83.0	-	-	-	-	117.9	29.0
O=C(Cc1ccc(Cl)cc1)Nc1ccc(Br)cn1	-	-	-	-	-	-	.	.
CC(/C=C/c1cccc([N+](=O)[O-])c1)=NNC(=O)c1cccnc1	.	.	.	.	-	.	.	.
Cc1ccc(N2CN=C(c3ccccc3)NC2=S)cc1	-	-	-	-	-	-	.	.
O=C(/C(=C\c1ccccc1)c1nc2ccccc2[nH]1)c1ccc(Cl)cc1	-	80.4	-	-	-	-	-	117.0
CCn1nc(C(=O)Nc2cccc3ccccc23)c(Cl)c1Cl	-	85.0	-	-	-	-	95.5	16.6
CCCS(=O)(=O)c1nc(S(=O)(=O)c2ccc(C)cc2)c(N2CCC(O)CC2)s1	-	-	-	-	-	-	.	.
Cc1ccc(-c2[nH]c(-c3ccccc3)nc2SCC(=O)NCC2CCCO2)cc1 (stereo not drawn)	-	92.6	-	-	-	-	90.8	110.3
C#CCN1C(=O)S/C(=C/c2cc(C)n(CC)c2C)C1=O	-	-	-	-	-	-	.	.
COc1ccccc1C=NNC(=O)c1c(C)nc2ccc(Cl)cn12	.	.	.	.	-	.	.	.
CS(=O)(=O)Nc1cccc(-c2cnc3ccccc3n2)c1	-	88	-	-	-	-	120	-
Cc1cc(NC(=O)NC(=O)c2cccc(OC(F)(F)C(F)F)c2)n[nH]1	-	156.8	-	-	-	-	103.5	17.0
CCOP(=O)(OCC)C(=NOC(=O)c1ccc(OC)cc1)C(N)=O	.	.	.	.	-	.	.	.
CCOc1ccc(C=NNC(=O)c2ccccc2C)cc1CN1CC2CC(C1)c1cccc(=O)n1C2 (stereo not drawn)	.	.	.	.	-	.	.	.
NC(=O)c1ccc(C(=O)NN=C(Cc2ccccc2)c2ccccc2)cc1	.	.	.	.	-	.	.	.
C/C(C=NN1CCN(Cc2ccc(C)cc2)CC1)=C/c1ccccc1	.	.	.	.	-	.	.	.
Cc1sc2nc(CSCC(=O)Nc3c(F)cccc3F)[nH]c(=O)c2c1C	-	-	-	-	-	-	.	.
O=C(NC(=S)Nc1ccc(F)c(Cl)c1)C1CC1	-	93	-	-	-	-	95	.
Cn1c(=O)n(C)c2cc(NC(=O)c3cccc([N+](=O)[O-])c3)c(Br)cc21	-	101	-	-	-	-	101	-
Cc1cc(C=NNC(N)=O)c(C)c(CO)c1	.	.	.	.	-	.	.	.
CCn1c(N=Cc2ccccc2O)nc2ccccc21	.	.	.	.	-	.	.	.
Cn1c(=O)n(CCc2ccccc2)c2ccccc21	-	125	-	-	-	-	111	40
c1ccc2c(c1)CCC2=NNc1nc2ccccc2[nH]1	.	.	.	.	-	.	.	.
C=CCc1cccc(C=NNC(=O)CCCNc2ccc(C)cc2)c1O	.	.	.	.	-	.	.	.
CN(C)C(=O)COc1ccc(S(=O)(=O)c2ccc(OCC(=O)N(C)C)cc2)cc1	-	102	-	-	-	-	-	-
Cc1nc(C)c(C(=O)N/N=C/c2cn(C)c3ccccc23)s1	-	97	-	-	.	-	63	23
NC(Cc1ccc([N+](=O)[O-])cc1)=NOC(=O)COc1ccc2ccccc2c1	.	.	.	.	-	.	.	.
O=C(Nc1ccc(Cl)c(-c2nc3ccccc3[nH]2)c1)c1ccc2c(c1)OCO2	-	86.3	-	-	-	-	93.0	19.2
O=C(c1cccc(S(=O)(=O)NCc2ccccc2)c1)N1CCCC1	-	-	-	-	-	-	.	.
